# iPSC survival up – hiPSC single-cell survival enhancement; ATPlite luminescence; 100% = ROCK inhibitor wells, 0% = DMSO; survival enhancement, % at 20 µM; 360,000 tested, 0.044% active; AID 602274; in the data active = survival enhancement above about 18%;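 also: cells exposed to compounds for 16 hours before the ATP read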
# beta cell repl – inducers of beta-cell replication in MIN6 cells; proliferation, % at 10 µM; AID 2380; MIN6 cells proliferation, ATPlite luminescence, 48 h; cells starved in 0.2% serum; 100% = growth in 10% serum; 330,000 tested, 0.29% active;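 active = compounds whose signal lies at least 3.5 SD above the mean of all wells on their plate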;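 also: 0% = DMSO-treated cells in low-serum medium and 100% = 10% serum control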
# Cardio protect – modulators protecting cardiomyocytes from myocardial damage; H9c2 cardiomyocytes, H2O2 injury protection, ATPLite, 2 h; protection from H2O2 cell death, % at 20 µM; 360,000 tested, 0.63% active;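 active = compounds giving at least 50% protection of heart cells from peroxide-induced death in the single-dose screen, raw or plate-pattern-corrected value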;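 also: 0% = DMSO wells with peroxide and 100% = DMSO wells without peroxide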
# CRFR2-BP ag – agonists of human CRF-binding protein/CRF-R2 receptor complex. HEK293 CRF-R2/CRF-BP, calcium dye fluorescence (FLIPR); percent of saturating CRF peptide response. activation, % at 13.2 µM. 350,000 tested, 0.46% active. AID 588473;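 active = activation of at least 50%, plus an integration ratio under a set limit after plate pattern correction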;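 also: plate controls were neutral control wells without compound for no effect and CRF at EC100 for full effect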
# UCH37 DUB inh – blocks the human deubiquitinase UCH37; Q9Y5K5; purified proteasome/UCH37, Ub-AMC cleavage fluorescence; inhibition, % (concentration not given with the values); 330,000 tested, 0.33% active;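 active = mean inhibition over replicate wells above about 20%, limit read from the data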;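 also: 0% = compound-free wells with enzyme and 100% = wells lacking proteasome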
# Target sequence (Q9Y5K5 whole entry, looked up): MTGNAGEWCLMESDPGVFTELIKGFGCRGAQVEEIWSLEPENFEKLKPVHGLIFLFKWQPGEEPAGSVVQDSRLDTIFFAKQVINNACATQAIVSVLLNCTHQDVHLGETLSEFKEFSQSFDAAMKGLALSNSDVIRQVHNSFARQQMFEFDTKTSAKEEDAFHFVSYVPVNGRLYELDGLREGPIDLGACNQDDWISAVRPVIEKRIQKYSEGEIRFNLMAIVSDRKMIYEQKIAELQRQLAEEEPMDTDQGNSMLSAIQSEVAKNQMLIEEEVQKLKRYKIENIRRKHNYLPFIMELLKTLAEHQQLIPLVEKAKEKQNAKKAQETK
#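 system = Proteasome-associated human UCH37 deubiquitinase | amount = 0.15 nM proteasome as dispensed | medium = pH 7.4 Tris-HCl (50 mM) with ovalbumin, ATP-MgCl2, DTT | incubation = 30 min preincubation with enzyme, 25 min cleavage at room temperature | detection = AMC fluorescence 355/460 nm | read-out basis = percent inhibition | controls = no-proteasome and no-compound wells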
# CRFR2-BP antag – CRF-BP/CRF-R2 complex antagonism; HEK293 CRF-R2/CRF-BP, CRF-induced calcium fluorescence; inhibition, % at 11.8 µM; 350,000 tested, 0.59% active; AID 588475;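 active = inhibition of the ligand-induced calcium signal above about 50% at the single tested concentration, limit read from the data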
# * hit, by the source's call; i = inactive; . = not tested or not shown. An excerpt weighted towards active compounds, which were near 2.1% of everything screened.
SMILES,iPSC survival up,beta cell repl,Cardio protect,CRFR2-BP ag,UCH37 DUB inh,CRFR2-BP antag
CN(C)c1ccc(C=Nn2c(C3CCCCC3)n[nH]c2=S)cc1,.,.,.,.,4,.
COC(=O)c1ccccc1NC(=O)c1nc2nc(C)cc(C)n2n1,6,-1,61*,2,4,-3
CCOc1ccc(OCCSc2nc(N)cc(=O)[nH]2)cc1,0,2,-10,2,2,59*
NC(=S)NN=Cc1ccccc1OCc1ccccc1,.,.,.,.,8,.
O=C(CNC(=O)c1ccccc1Br)NN=Cc1cccnc1,.,.,.,.,-1,.
COc1ccc(C=NNC(=O)CCn2nnc3ccccc32)cc1,.,.,.,.,4,.
Cc1ccc(CNC(=O)c2oc3ccc(S(=O)(=O)N4CCOCC4)cc3c2C)cc1,1,0,51*,-2,0,-30
O=C(NN=C1CCSC1)c1cc(Cl)ccc1O,.,.,.,.,-96,.
O=S(=O)(c1cccc(F)c1)N1CCN(c2nc(-c3cccnc3)nc3ccccc23)CC1,0,-1,59*,0,-2,-15
O=CNc1cc(-c2ccc(C(=O)NC3CC3)cc2)cn2c(-c3ccccc3)cnc12,-1,.,72*,.,.,.
Cc1ccc2nc(Cl)c3nnnn3c2c1,30*,-6,-15,3,.,-39
O=C(NN=C/C=C\c1ccccc1[N+](=O)[O-])c1cc(-c2ccccc2)nc2ccccc12,.,.,.,.,6,.
O=C(CCn1c2c(c3ccccc31)CCCC2)NNC(=O)c1ccccc1C(=O)O,0,-3,-8,55*,3,-9
CCOc1ccc(C=NNC(=O)C(O)c2ccccc2)c(O)c1 (stereo not drawn),.,.,.,.,-11,.
O=C(Cc1ccccc1)NC1(O)C(=O)c2ccccc2C1=O,0,-1,-2,0,.,4
CC(=O)Nc1nc(C)c(-c2csc(Nc3cccc(C(C)=O)c3)n2)s1,0,-6,66*,3,2,-1
CCCCNC(=S)N(C)N=Cc1ccc(OCc2ccc(C(=O)OC)cc2)c(OC)c1,.,.,.,.,7,.
COc1ccccc1N1CCN(c2ncc(C(=O)N3CCN(c4cccc(Cl)c4)CC3)c3ccccc23)CC1,0,-5,-18,115*,-239,-290
Nc1ccc(Br)c2c1C(=O)c1ccccc1C2=O,.,2,.,11,7,-83
CC(=NNS(=O)(=O)c1ccccc1)c1cc(Cl)cc(Cl)c1O,.,.,.,.,4,.
CCOC(=O)CC(=NNc1ncnc2ccccc12)c1ccccc1,.,.,.,.,6,.
O=C(CSc1nc2ccccc2s1)NN=Cc1ccc(C(=O)O)cc1,.,.,.,.,1,.
Oc1ccc(-c2nc(-c3ccc(O)c(O)c3)cs2)cc1,0,-6,53*,-2,1,-25
O=C1/C(=C/c2ccncc2)Cc2ccccc21,1,0,8,-1,2,-3
CCCCC(=O)Nc1ccc(NC(=O)c2ccc([N+](=O)[O-])cc2)cc1OC,-1,0,-4,-1,5,10
SMILES,iPSC survival up,beta cell repl,Cardio protect,CRFR2-BP ag,UCH37 DUB inh,CRFR2-BP antag
CCOC(=O)N1CCN(C(=O)c2ccc3c(=O)n4c(nc3c2)CCCCC4)CC1,.,-4,.,-1,29*,11
N#C/C(=C(/O)CON=Cc1ccccc1Cl)c1nc2ccccc2[nH]1,.,.,.,.,0,.
COc1ccc(OC)c2[nH]c(C(=O)NN=Cc3ccccc3O)cc12,.,.,.,.,-12,.
CCC(C(=O)O)N1C(=O)/C(=C/c2cccn2C)SC1=S (stereo not drawn),1,.,7,3,23*,17
O=C(Nc1nnc(C(F)(F)F)s1)c1ccc(Br)s1,0,-5,-28,98*,2,54*
CN(C)S(=O)(=O)c1cccc(NC(=S)NN=Cc2cc(Br)ccc2O)c1,.,.,.,.,1,.
CCc1ccc(OCCOCC(O)CNC(C)(C)C)cc1 (stereo not drawn),0,0,-5,58*,4,-15
Cc1ccc(Nc2ccc(C(N)=O)cc2[N+](=O)[O-])cc1C,1,0,-13,0,26*,40
O=C(Cc1ccccc1)NCC(=O)OC(c1ccccc1)c1ccccc1,6,1,4,-1,0,82*
CC1CC(C)CN(c2nc(N(C)c3ccccc3)nc(N)c2[N+](=O)[O-])C1 (stereo not drawn),1,-5,-6,0,3,-3
CC1=C(C(=O)OCC(C)C)C2(O)C(=O)c3ccccc3C2(O)N1 (stereo not drawn),-1,0,3,0,10,-13
COc1ccc(NC(=O)c2ccco2)cc1NC(=O)c1ccco1,-2,0,-3,-1,1,-44
COC(=O)c1cccc(NC(=O)COc2cccc([N+](=O)[O-])c2)c1,-1,-4,6,0,33*,3
Clc1ccc(CON=Cc2c(-c3ccccc3)nc3n2CCS3)c(Cl)c1,.,.,.,.,-12,.
CC(=O)c1ccc(C(=O)Nc2sc3c(c2C(N)=O)CCN(Cc2ccccc2)C3)cc1,4,-2,7,.,0,.
CC(=O)c1ccc(N2CCN(C(=O)c3ccc(-c4ccccc4)cc3)CC2)cc1,1,-1,-5,-1,-2,18
Cc1ccc(CN2CCN(/N=C/C(Br)=C\c3ccccc3)CC2)cc1,2,-3,-10,129*,.,-74
O=C(O)c1ccc(COc2ccccc2C=C2C(=O)c3ccccc3C2=O)cc1,-2,-5,14,-1,0,81*
CC(=O)Nc1cccc(C(=O)NN=Cc2ccccc2F)c1,.,.,.,.,1,.
Fc1ccc(C=NNc2nc3ccccc3[nH]2)cc1F,.,.,.,.,4,.
CN(C)C=Nn1cnc2ccccc2c1=O,.,.,.,.,1,.
O=C(COC(=O)CC1c2ccccc2CCN1S(=O)(=O)c1ccc(F)cc1)Nc1ccccc1 (stereo not drawn),1,0,3,7,6,57*
CCOc1ccc(-n2c(C)cc(/C=C3/C(=N)N4C(=NC3=O)SN=C4S(C)(=O)=O)c2C)cc1,-2,-4,-8,2,-4,93*
CCCc1nc2ccccc2c(=O)n1N=Cc1ccc(O)cc1O,.,.,.,.,1,.
Cc1ccc(C2OC(=O)C=C2c2ccccc2)cc1 (stereo not drawn),2,-2,-4,-3,24*,11
N#CC1=C(N)Oc2cc(N)ccc2C1c1cccnc1 (stereo not drawn),-3,1,27,-1,1,-5
O=C(O)c1cc(-c2ccccc2)nc(-c2ccccc2)c1,0,3,6,-1,-5,54*
CC1(C)OC(=O)C(=Cc2ccc(-c3ccc(Cl)c(C(=O)O)c3)o2)C(=O)O1,-1,0,7,3,2,-4
O=c1c(/C=C(\O)c2ccccc2)nc2ccccc2n1-c1ccccc1,-1,-4,3,156*,-3,-80
